Screening results from PubChem BioAssay.
PKA kinase inh = inhibitors of human protein kinase A; P17612; PKA Kemptide phosphorylation, Kinase-Glo ATP luminescence; inhibition, % at 6 µM; 0.1% of 65,000 active;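 active = inhibition above the screen-wide mean inhibition plus 3 SD, cut at about 21% in these data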
ROCK2 inh = ROCK2 (human) kinase inhibition. purified ROCK2, Kinase-Glo ATP depletion luminescence. inhibition, % at 6 µM. 0.35% of 60,000 active;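 active = inhibition above the screen-wide mean inhibition plus 3 SD, cut at about 18% in these data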;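 note: plate controls were DMSO wells for no effect and Y-27632 control wells after no-enzyme background subtraction for full effect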
RORA act = activators of human nuclear receptor RORA | P35398 | CHO-K1 Gal4-RORA LBD luciferase reporter, luminescence; percent increase over mock-subtracted basal signal | activation, % at 10 µM | 1.5% of 65,000 active;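 active = activation above the mean of all tested compounds plus 3 SD, cut at about 49% in these data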;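 note: 0% = DMSO-treated RORA cells and 100% = added signal equal to DMSO minus mock-transfected cells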
JNK3 blocker = inhibitors of human JNK3 kinase; P53779; purified JNK3 kinase activity, HTS; inhibition, % at 8 µM; 0.61% of 60,000 active; AID 746; in the data active = inhibition above about 17%;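 note: 0% = DMSO and 100% = reference inhibitor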
Target sequence (P53779 whole entry, looked up): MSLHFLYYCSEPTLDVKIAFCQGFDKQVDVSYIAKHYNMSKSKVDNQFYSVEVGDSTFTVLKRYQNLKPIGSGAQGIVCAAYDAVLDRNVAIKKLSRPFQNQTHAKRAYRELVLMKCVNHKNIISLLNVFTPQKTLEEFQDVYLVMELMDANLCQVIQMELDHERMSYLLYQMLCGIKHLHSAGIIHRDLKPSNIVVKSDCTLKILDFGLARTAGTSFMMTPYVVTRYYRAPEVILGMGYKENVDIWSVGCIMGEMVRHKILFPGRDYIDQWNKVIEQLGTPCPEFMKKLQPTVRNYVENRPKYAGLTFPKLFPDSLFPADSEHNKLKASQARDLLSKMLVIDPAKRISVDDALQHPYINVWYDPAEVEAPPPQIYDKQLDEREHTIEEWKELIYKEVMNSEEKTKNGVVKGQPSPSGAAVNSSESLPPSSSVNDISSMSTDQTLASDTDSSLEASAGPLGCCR
SF-1 act = activates the human nuclear receptor SF-1; Q13285; CHO-K1 Gal4-SF-1 LBD luciferase reporter; % increase over DMSO SF-1-specific signal; activation, % at 10 µM; 1.9% of 65,000 active;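 active = activation above the mean activation of all tested compounds plus 3 SD, cut at about 50% in these data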
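Test system: CHO-K1 cells co-transfected with Gal4 DBD–human SF-1 LBD, 5xGal4 luciferase reporter. Quantity: 4,000 cells per well. Compound: 10 µM only. Incubation: compound added 1 h post-seeding, 20 h exposure at 37 °C, 5% CO2. Detection: SteadyLite luciferase luminescence. Replication: one test per compound.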
MMP13 inh = MMP13 (human) collagenase inhibition; P45452; MMP-13 fTHP FRET cleavage, Mca fluorescence; inhibition, % at 4 µM; 0.07% of 65,000 active; AID 570;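 active = inhibition above the mean of compound-free control plate wells plus 3 SD, cut at about 14% in these data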;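 note: 0% = DMSO wells and 100% = wells with reference MMP-13 inhibitor after basal subtraction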
Starred values were filed as active, the others as inactive; i = inactive; / = no result shown. The list is not random: actives were taken first. Their share in the collection is about 3.4%.

SMILES	PKA kinase inh	ROCK2 inh	RORA act	JNK3 blocker	SF-1 act	MMP13 inh
c1ccc2c(-c3nc(C4CCCCC4)no3)cc(-c3ccncc3)nc2c1	10	-10	-13	-2	-15	0
CC1(C)OC(=O)N(c2cccnc2)C1(C)O (stereo not drawn)	2	3	-6	4	11	0
Cc1nc2nc(C)n(-c3ccccc3)c2s1	0	2	0	-1	9	7
CCn1c(CCNC(=O)c2cccs2)nnc1SCC(=O)c1ccc(OC)cc1	-2	-4	-13	6	-12	4
O=C(CS(=O)(=O)c1ccccc1)c1ccc2c(c1)OCCO2	-3	-4	35	-11	52*	-2
CCOC(=O)N1CCN(C(=O)c2ccc3c(c2)sc2nc(-c4ccccc4)cn23)CC1	10	2	62*	4	110*	-6
COc1ccccc1CCNC(=O)c1cnn2c(C(F)F)cc(C)nc12	-8	0	2	7	-19	-1
Cc1cc(Oc2ccccc2)nc2ccc(O)cc12	1	9	-11	4	0	-42
O=C(O)c1ccc(Cn2cc(Cl)cn2)cc1	5	3	-5	2	5	0
CCNC(=O)NC(=O)CSc1ccc(NC(C)=O)cc1	-1	1	-5	0	-6	-5
Cc1cccc(C)c1OCC(=O)Nc1cccc(-c2nnc(-c3ccccc3)o2)c1	5	-7	16	-7	37	2
O=C(CSc1ncn[nH]1)Nc1ccccc1C(=O)O	-6	6	-8	-2	1	-3
c1ccc(CCCNc2ncnc3nc[nH]c23)cc1	22*	8	-11	-1	-1	4
Cc1c(CCC#N)c(N2CCN(C3CCCCC3)CC2)n2c(nc3ccccc32)c1C#N	3	4	-14	4	1	2
CSc1ccc(/C=N/n2nnnc2N)cc1	3	7	51*	-5	25	-24
O=C(NC1C=CS(=O)(=O)C1)c1sc2ccccc2c1Cl (stereo not drawn)	12	8	-8	1	2	-4
CCOCCCNC(=O)C(NC(=O)C1CCC(=O)N1)c1ccc(C)cc1 (stereo not drawn)	10	/	0	/	6	7
COc1ccc(CCNC(=O)c2c(O)c3c([nH]c2=O)CCCC3)cc1OC	5	8	-3	3	-8	-2
Clc1ccccc1-c1nn2c(-c3ccncc3)nnc2s1	18	19*	-30	7	8	3
O=C(c1cccc(COc2ccc(Cl)cc2Cl)c1)N1CCN(c2ccccn2)CC1	6	2	29	4	76*	-2
CCSc1nnc(-c2ccccc2NC(C)=O)c(=O)[nH]1	9	6	0	-2	24	-2
CSc1cccc(NC(=O)Nc2ccccc2)c1	-4	1	63*	2	50*	5
Cc1cccc(-c2nc(C#N)c(NC3CCCCC3)o2)c1	-2	2	35	-5	50*	-161
O=S(=O)(c1ccc2c(c1)OCCO2)N1CCC(n2nnc3cc(F)ccc32)CC1	7	4	-3	4	8	-1
Clc1ccccc1-c1nc(-c2ccccc2)n[nH]1	-6	-5	61*	6	18	5
SMILES	PKA kinase inh	ROCK2 inh	RORA act	JNK3 blocker	SF-1 act	MMP13 inh
O=C(O)c1nc2ccccc2nc1C(=O)O	1	-11	44	8	58*	-2
Cc1ccnc2ccc(-c3nc4ccccc4o3)cc12	8	5	46	2	56*	-101
COCCN(CCOC)c1ncnc2c1cnn2-c1ccc(Cl)cc1	9	/	55*	/	33	3
Cc1ccc2c(c1)c1ncnc(N3CCC4(CC3)OCCO4)c1n2C	4	-3	62*	0	67*	-272
Cc1cc(C(=O)COC(=O)CCC(=O)c2ccc3c(c2)OCCO3)c(C)n1Cc1ccco1	12	6	3	-1	2	4
CCc1cccc(NC(=O)c2ccc(Br)o2)c1	3	4	-14	2	11	0
COc1ccc2c(c1OC)C(=O)N1c3cccc(Cl)c3C(=O)OC21 (stereo not drawn)	-1	3	1	-1	-3	-2
COC1=C(OC)c2ccccc2C(C(=O)O)N/C1=C(/C)Nc1ccncc1 (stereo not drawn)	4	/	16	/	-1	-1
